These results are taken from ChEMBL document CHEMBL4304743, “Discovery of ( E)- N1-(3-Fluorophenyl)- N3-(3-(2-(pyridin-2-yl)vinyl)-1 H-indazol-6-yl)malonamide (CHMFL-KIT-033) as a Novel c-KIT T670I Mutant Selective Kinase Inhibitor for Gastrointestinal Stromal Tumors (GISTs)” (J Med Chem, 2019).

Each structure is given as a SMILES string. Calls of active or inactive are those of the source. No cut-off for these calls is given here. Where only a bound is given, the exact number is not on record here.

The nature of series [1]: MRT (0 to infinity) in mouse at 10 mg/kg, po measured after 5 to 720 mins by LC-tandem mass spectrometry analysis. It is filed as ADME, organism-based. The note with it: in vivo.
Series [2] in a line: Antitumor activity against human GIST5R cells xenografted in nude mouse assessed as tumor growth inhibition at 100 mg/kg, po administered […] via gavage for 28 days relative to control. The format is functional. The note with it: 672 h, read-out: TGI. The essentials: (§1)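 Female nu/nu mice (5 weeks old) given subcutaneous right-flank GIST-5R cells in Matrigel. Dosing began at tumors of 200-400 mm3; randomized, 4 mice per group. Daily oral dosing (QD) at 25, 50 or 100 mg/kg in 0.5% methylcellulose/0.4% Tween80, or vehicle alone, for 28 days. Body weight and tumor volume, (W²×L)/2, measured daily; mean±SEM.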
(Xenograft models place foreign cells or tissue in a host animal.)

The species named for series [3] is Homo sapiens. Nature of the series: Induction of apoptosis in human GIST5R cells harboring c-KIT 560 to 578 deletion/T670I double mutant assessed as increase in cleaved caspase level after 24 hrs by Western blot analysis. The format is functional, cell-based. A general note: A western blot detects proteins with antibodies after separation by electrophoresis.
Series [4] has as its target Platelet-derived growth factor receptor alpha (Homo sapiens, UniProt P16234). Briefly: Inhibition of wild-type human partial length PDGFRA (V575 to D1002 residues) expressed in mammalian expression system after 1 hr by Z-LYTE assay.
Series [5] addresses Platelet-derived growth factor receptor beta (Homo sapiens, UniProt P09619). Nature of the series: Binding affinity to wild-type human partial length PDGFRB (V582 to Y1009 residues) expressed in bacterial expression system assessed as enzyme remaining activity at 1 uM by Kinomescan assay relative to control. The essentials:
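KINOMEscan competition binding panel of 468 kinases and mutants, compound at 1 μM; binding reported as percent of control.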

The species named for series [6] is Homo sapiens. Nature of the series: Selectivity ratio, ratio of IC50 for wild-type His-tagged c-KIT (unknown origin) expressed in baculovirus infected sf9 cells to IC50 for His-tagged c-KIT T670I mutant (544 to 935 residues) (unknown origin) expressed in baculovirus infected sf9 cells. The essentials:
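Purified protein: His-tagged c-KIT wt or T670I, residues 544−935, expressed in baculovirus-infected SF9 cells. Purified by Ni-NTA then Superdex-200. Enzyme (wt 20 ng/µL, T670I 15 ng/µL) preincubated with inhibitor 60 min at room temperature. Then ATP/substrate added (50 µM ATP) and run 1 h at 37 °C. ADP-Glo luminescence read-out; IC50 from fitted dose–response curves.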

The nature of series [7]: AUC (0 to infinity) in Sprague-Dawley rat at 1 mg/kg, iv measured after 2 to 720 mins by LC-tandem mass spectrometry analysis. It is filed as ADME, organism-based. The arrangement: dose 1 mg/kg, route intravenous, time infinity. The note with it: in vivo. The essentials:
(§2)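 Male Sprague-Dawley rats (190-210 g), fasted 12 h, randomized into two groups: 1 mg/kg i.v. or 10 mg/kg p.o., both formulated in 10% DMSO/90% of 5% glucose water. Blood sampled at 2-720 min (i.v.) or 5-720 min (p.o.). Plasma protein-precipitated with methanol, caffeine internal standard, LC-MS/MS. Noncompartmental analysis; triplicate, ±SD.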

A short description of series [8]: MRT (0 to infinity) in Sprague-Dawley rat at 10 mg/kg, po measured after 5 to 720 mins by LC-tandem mass spectrometry analysis. It is filed as ADME, organism-based. The note with it: in vivo. The essentials:
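Male Sprague–Dawley rats (190-210 g), fasted 12 h, given 1 mg/kg i.v. or 10 mg/kg p.o. in DMSO/5% glucose water (1:9). Blood sampled at 2–720 min (i.v.) or 5–720 min (p.o.). Plasma proteins precipitated with methanol using caffeine internal standard, then LC-MS/MS. Noncompartmental analysis; F = AUC0-∞ ratio corrected for dose; triplicate ±SD.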

The subject of series [9] is Mast/stem cell growth factor receptor Kit (Homo sapiens), P10721 [V559D]. Briefly: Inhibition of TEL fused c-KIT V559D mutant (unknown origin) transfected in mouse BAF3 cells assessed as growth inhibition after 72 hrs by CCK8 assay. It is filed as cell-based. The essentials:
(§3)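 Tel-c-KIT-transformed BaF3 lines (IL-3 independent) kept in RPMI 1640 with 10% FBS, 2% L-glutamine and pen/strep. Cells at 1.5 to 5 × 10^4 cells/mL mixed with graded compound and incubated 72 h at 37 °C, 5% CO2. Viability by CCK-8 absorbance at 450 nm, normalized to DMSO. GI50 from dose–response fit.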

A short description of series [10]: AUC (0 to t) in Sprague-Dawley rat at 1 mg/kg, iv measured after 2 to 720 mins by LC-tandem mass spectrometry analysis. The format is ADME, organism-based. The note with it: in vivo. The essentials: as §2
Series [11] concerns Mast/stem cell growth factor receptor Kit (Homo sapiens), P10721 [D816V]. Nature of the series: Inhibition of TEL fused c-KIT D816V mutant (unknown origin) transfected in mouse BAF3 cells assessed as growth inhibition after 72 hrs by CCK8 assay. The format is cell-based. The essentials:
as §3
(Formazan colour is commonly taken as a measure of viable cells.)

Series [12] deals with Mast/stem cell growth factor receptor Kit (Homo sapiens), P10721 [V654A]. Nature of the series: Inhibition of TEL fused c-KIT V654A mutant (unknown origin) transfected in mouse BAF3 cells assessed as growth inhibition after 72 hrs by CCK8 assay. It is filed as cell-based. The essentials: as §3
Mast/stem cell growth factor receptor Kit (Homo sapiens), P10721 [V654A], sequence (P10721 whole entry V654A, the tested form may be a part): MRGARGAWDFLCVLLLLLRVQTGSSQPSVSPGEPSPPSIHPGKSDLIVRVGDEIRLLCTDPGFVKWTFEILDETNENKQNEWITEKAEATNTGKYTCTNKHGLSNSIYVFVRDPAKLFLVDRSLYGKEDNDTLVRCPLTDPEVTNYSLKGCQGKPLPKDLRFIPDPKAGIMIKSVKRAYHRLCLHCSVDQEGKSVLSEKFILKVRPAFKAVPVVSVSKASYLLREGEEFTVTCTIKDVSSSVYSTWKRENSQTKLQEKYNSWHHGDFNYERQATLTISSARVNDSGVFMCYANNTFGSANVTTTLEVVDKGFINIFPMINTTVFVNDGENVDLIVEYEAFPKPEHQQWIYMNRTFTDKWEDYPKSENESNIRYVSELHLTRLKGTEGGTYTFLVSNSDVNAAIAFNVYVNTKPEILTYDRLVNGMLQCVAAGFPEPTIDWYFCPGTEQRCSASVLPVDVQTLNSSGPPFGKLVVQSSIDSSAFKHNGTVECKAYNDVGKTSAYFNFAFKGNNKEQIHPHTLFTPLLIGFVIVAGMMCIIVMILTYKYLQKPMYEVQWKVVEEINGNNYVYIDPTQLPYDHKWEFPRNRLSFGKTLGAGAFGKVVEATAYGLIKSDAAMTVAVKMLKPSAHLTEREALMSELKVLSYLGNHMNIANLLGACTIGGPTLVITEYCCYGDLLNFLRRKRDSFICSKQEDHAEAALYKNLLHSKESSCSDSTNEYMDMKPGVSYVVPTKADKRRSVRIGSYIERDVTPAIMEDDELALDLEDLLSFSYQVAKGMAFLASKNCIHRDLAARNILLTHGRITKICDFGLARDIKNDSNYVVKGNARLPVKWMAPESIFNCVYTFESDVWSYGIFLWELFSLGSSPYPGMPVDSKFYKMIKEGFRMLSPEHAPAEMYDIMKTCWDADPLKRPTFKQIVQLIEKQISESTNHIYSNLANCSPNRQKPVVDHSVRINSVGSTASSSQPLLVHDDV
A further series has as its system GISTT1. Briefly: Antiproliferative activity against human GISTT1 cells harboring c-KIT 560 to 578 deletion/T670I double mutant incubated for 72 hrs by CCK8 assay. It is filed as functional. The note with it: GISTT1, 72 h. The essentials: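 Adherent GIST cells seeded at 1.5-5 × 10^4 cells/mL and left overnight at 37 °C, 5% CO2. Medium then replaced with medium holding serial compound dilutions; 72 h incubation. Viability by CCK-8, absorbance at 450 nm, normalized to DMSO control; GI50 from dose-response fit.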

The test system of series [13] is Mast/stem cell growth factor receptor Kit (Homo sapiens), P10721 [UNDEFINED MUTATION]. Briefly: Inhibition of c-KIT 560 to 578 deletion/T670I double mutant in human GIST5R cells assessed as reduction in S6 phosphorylation at S235/S236 residue at 0.1 uM to 3 uM after 1 hr by Western blot analysis. It is filed as cell-based. The essentials:
(§4)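 Serial compound dilutions applied for 1 h to GIST-T1, GIST-T1-T670I (CRISPR/Cas9 T670I knock-in, clone confirmed by Sanger sequencing) or GIST-5R cells in DMEM with 10% FBS. Cells then lysed and phospho-proteins detected by standard Western blotting.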

The nature of series [14]: AUC (0 to infinity) in Sprague-Dawley rat at 10 mg/kg, po measured after 5 to 720 mins by LC-tandem mass spectrometry analysis. It is filed as ADME, organism-based. The arrangement: dose 10 mg/kg, route oral, time infinity. The note with it: in vivo. The essentials: as §2
The target of series [15] is Mast/stem cell growth factor receptor Kit (Homo sapiens, UniProt P10721). Briefly: Inhibition of TEL fused wild type c-KIT (unknown origin) transfected in mouse BaF3 cells assessed as reduction in phosphorylation at Y719 residue after 2 hrs by Western blot analysis. The format is cell-based.
Mast/stem cell growth factor receptor Kit, sequence (P10721 whole entry, the tested form may be a part): as the sequence (P10721 whole entry V654A, the tested form may be a part) above, with A654V counted along it
Series [16] relates to Mast/stem cell growth factor receptor Kit (Homo sapiens), P10721 [UNDEFINED MUTATION]. Nature of the series: Inhibition of c-KIT 560 to 578 deletion/T670I double mutant in human GIST5R cells assessed as reduction in c-KIT autophosphorylation at Y719 residue at 0.1 uM to 3 uM after 1 hr by Western blot analysis. It is filed as cell-based. The essentials: as §4
Mast/stem cell growth factor receptor Kit (Homo sapiens), P10721 [UNDEFINED MUTATION], sequence (P10721 whole entry, looked up, stated change not applied): as the sequence (P10721 whole entry V654A, the tested form may be a part) above, with A654V counted along it
Series [17] in a line: Antitumor activity against human GIST5R cells xenografted in nude mouse assessed as tumor weight at 50 mg/kg, po administered […] via gavage for 28 days (reference value: 0.59g). The format is functional. The essentials: as §1

One may read the MRT inf as a mean duration of stay, worked out from the concentration-time curve. One may read the IC50 as the midpoint of a concentration-inhibition curve. Usually AUC(0-inf) stands for total exposure, with the tail of the curve extrapolated. Low readings indicate less exposure, high ones more exposure. The term GI50 denotes the concentration at which growth is held to half of that of the control. What is called AUC(0-t) is exposure summed from dosing to a finite time, without extrapolation to infinity. Low values mean less exposure, high ones more exposure. What is called EC50 is the concentration needed to bring the measured effect to its halfway point.

Platelet-derived growth factor receptor beta, sequence (P09619 whole entry, the tested form may be a part): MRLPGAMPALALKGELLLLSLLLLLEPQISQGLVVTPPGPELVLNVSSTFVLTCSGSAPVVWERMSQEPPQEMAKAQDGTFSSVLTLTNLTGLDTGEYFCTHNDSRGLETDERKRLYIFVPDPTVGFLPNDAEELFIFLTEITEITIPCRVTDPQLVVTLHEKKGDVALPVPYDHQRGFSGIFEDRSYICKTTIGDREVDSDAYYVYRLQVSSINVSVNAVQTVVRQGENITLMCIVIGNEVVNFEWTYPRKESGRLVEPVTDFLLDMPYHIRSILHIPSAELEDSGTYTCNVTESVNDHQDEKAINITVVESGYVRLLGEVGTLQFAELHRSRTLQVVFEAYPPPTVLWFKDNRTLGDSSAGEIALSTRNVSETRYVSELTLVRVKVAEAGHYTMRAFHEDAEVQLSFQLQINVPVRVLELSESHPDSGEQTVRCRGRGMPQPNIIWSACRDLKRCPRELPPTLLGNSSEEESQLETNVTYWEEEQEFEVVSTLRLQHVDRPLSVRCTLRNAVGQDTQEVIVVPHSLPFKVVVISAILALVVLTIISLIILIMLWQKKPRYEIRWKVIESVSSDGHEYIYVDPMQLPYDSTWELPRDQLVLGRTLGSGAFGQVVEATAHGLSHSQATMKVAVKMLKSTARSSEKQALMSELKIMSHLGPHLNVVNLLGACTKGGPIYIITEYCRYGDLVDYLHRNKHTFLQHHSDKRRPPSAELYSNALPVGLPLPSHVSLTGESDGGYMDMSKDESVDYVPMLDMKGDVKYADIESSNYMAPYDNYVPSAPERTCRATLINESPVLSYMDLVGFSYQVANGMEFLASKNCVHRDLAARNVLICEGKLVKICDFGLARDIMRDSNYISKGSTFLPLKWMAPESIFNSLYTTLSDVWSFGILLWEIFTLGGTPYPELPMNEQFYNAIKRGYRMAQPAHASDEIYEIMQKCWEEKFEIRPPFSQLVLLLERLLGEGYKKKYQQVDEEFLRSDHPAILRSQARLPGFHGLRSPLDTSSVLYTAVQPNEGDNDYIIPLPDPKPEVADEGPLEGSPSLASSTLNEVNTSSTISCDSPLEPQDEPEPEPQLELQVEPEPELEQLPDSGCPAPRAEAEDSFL
Mast/stem cell growth factor receptor Kit (Homo sapiens), P10721 [V559D], sequence (P10721 whole entry V559D, the tested form may be a part): as the sequence (P10721 whole entry V654A, the tested form may be a part) above, with V559D, A654V counted along it
Platelet-derived growth factor receptor alpha, sequence (P16234 whole entry, the tested form may be a part): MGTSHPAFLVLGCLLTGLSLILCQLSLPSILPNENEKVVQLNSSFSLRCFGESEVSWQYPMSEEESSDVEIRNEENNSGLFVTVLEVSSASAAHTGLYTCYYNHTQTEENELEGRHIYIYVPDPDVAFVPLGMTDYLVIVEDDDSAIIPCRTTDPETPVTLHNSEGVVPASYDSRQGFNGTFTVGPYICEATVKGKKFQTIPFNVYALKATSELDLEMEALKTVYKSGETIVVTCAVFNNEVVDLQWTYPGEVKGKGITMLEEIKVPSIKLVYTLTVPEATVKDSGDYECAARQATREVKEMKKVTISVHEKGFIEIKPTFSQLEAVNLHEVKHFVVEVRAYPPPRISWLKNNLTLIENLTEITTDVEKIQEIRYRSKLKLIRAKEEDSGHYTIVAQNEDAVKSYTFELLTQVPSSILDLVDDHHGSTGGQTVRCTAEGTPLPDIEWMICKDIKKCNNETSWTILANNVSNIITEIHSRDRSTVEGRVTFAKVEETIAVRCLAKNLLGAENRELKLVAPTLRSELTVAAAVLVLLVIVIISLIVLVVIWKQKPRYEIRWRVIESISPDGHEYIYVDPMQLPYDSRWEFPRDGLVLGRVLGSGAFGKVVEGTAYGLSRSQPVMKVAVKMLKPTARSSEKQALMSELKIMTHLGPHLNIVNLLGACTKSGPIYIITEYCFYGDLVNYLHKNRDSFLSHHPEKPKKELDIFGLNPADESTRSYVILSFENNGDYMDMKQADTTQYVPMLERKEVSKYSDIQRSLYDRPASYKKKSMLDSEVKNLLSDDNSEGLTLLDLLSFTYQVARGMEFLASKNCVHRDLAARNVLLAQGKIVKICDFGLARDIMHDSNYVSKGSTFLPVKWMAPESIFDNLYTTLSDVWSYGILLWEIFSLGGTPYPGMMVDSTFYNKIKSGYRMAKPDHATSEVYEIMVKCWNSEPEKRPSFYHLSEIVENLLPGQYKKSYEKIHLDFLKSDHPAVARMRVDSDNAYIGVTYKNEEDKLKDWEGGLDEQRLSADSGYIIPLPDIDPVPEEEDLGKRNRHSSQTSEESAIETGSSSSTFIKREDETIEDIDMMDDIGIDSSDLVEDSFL
Mast/stem cell growth factor receptor Kit (Homo sapiens), P10721 [D816V], sequence (P10721 whole entry D816V, the tested form may be a part): as the sequence (P10721 whole entry V654A, the tested form may be a part) above, with A654V, D816V counted along it

In the case of `O=C(CC(=O)Nc1ccc2c(/C=C/c3ccccn3)n[nH]c2c1)Nc1cccc(F)c1`, the MRT inf in series [1] was found to be 2.2 h; in series [8] it was 5.4 h. For the same compound, the inhibition in vivo at 100 mg/kg in series [2] is 83%. In addition, the Activity entry was “Dose-dependent effect” in the series filed under Homo sapiens [3], 0% in series [5] and 0.25 g in [17]. The compound further came in with a concentration for half-maximal inhibition (IC50) in [4] of 7.78 µM. Besides, the Ratio IC50 in the series listed under Homo sapiens [6] came out at 12. For the same compound, the AUC(0-inf) in series [7] turned out to be 307 ng·h/mL; in series [14], 809 ng·h/mL. The GI50 in series [9] is 8 nM; in series [11], 3.46 µM; in series [12], 525 nM; with GISTT1 it was 288 nM. The same compound had an AUC(0-t) in series [10] of 259 ng·h/mL. Further, the inhibition result in series [13] and in series [16] was “Active” each time. Also, in series [15], the EC50 is above 1000 nM.
